Bioassay records (PubChem BioAssay)
Only some compounds are listed: those with a hit (about 2.4% of all), similar ones and a draw of the others.
PfM18AAP inh = blocks P. falciparum M18 aspartyl aminopeptidase; recombinant PfM18AAP, H-Glu-NHMec fluorogenic cleavage; inhibition, % at 7.35 µM; 290,000 compounds, 1.2% hits; AID 1822;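 active = inhibition above the campaign mean inhibition over all tested compounds plus 3 SD, cut at about 28% in these data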;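 note: 0% = plate median of test compound wells and 100% = 2 mM ZnCl2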
HKDC1 inhibitor = blocks human hexokinase HKDC1 activity. Q2TB90. recombinant HKDC1, G6PDH/diaphorase resazurin coupled fluorescence. inhibition, % at 20 µM. 340,000 compounds, 0.16% hits. AID 493160;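 active = inhibition above about 35% when tested at 20 µM, limit read from the data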;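 note: plate controls were DMSO wells with enzyme for no effect and DMSO wells lacking enzyme for full effect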
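test system = in-house recombinant HK5 (HKDC1) enzyme | amount = HKDC1 at 5 µg/mL | control set = DMSO-enzyme wells negative, buffer-substituted wells positive | compound = one dose of 20 µM, 1% DMSO | schedule = reaction time 90 min, room temperature, protected from light | technique = resorufin fluorescence at 613 nm | reagent = glucose with 1 mM ATP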
APOBEC3A inh = human APOBEC3A DNA deaminase inhibition. recombinant A3A, FAM/TAMRA ssDNA deamination fluorescence. inhibition, % at 20 µM. 330,000 compounds, 0.41% hits. AID 493011;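 active = at least 40% inhibition at 20 µM here, with at most 30% in a related deaminase screen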;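 note: plate controls were A3A with DMSO for no effect and wells lacking A3A enzyme for full effect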
PfGluPho inh = PfG6PD (Plasmodium falciparum) enzyme inhibition | PfGluPho enzyme, NADPH resazurin-diaphorase fluorescence | inhibition, % at 20 µM | 350,000 compounds, 0.78% hits | AID 504690;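 active = inhibition reaching at least a set limit at 20 µM in the primary screen, cut at about 59% in these data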;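 note: 0% = DMSO wells with substrate and 100% = DMSO wells lacking glucose-6-phosphate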
APOBEC3G inh = APOBEC3G (human) deaminase inhibition. Q9HC16. 330,000 compounds, 0.28% hits. inhibition, % at 20 µM. recombinant A3G, ssDNA deamination FAM/TAMRA fluorescence;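 active = inhibition of at least 40% at 20 µM, with no more than 30% in the related APOBEC3A deaminase screen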;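 note: plate controls were DMSO wells with A3G for no effect and wells lacking A3G enzyme for full effect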
Target sequence (Q9HC16 whole entry, looked up): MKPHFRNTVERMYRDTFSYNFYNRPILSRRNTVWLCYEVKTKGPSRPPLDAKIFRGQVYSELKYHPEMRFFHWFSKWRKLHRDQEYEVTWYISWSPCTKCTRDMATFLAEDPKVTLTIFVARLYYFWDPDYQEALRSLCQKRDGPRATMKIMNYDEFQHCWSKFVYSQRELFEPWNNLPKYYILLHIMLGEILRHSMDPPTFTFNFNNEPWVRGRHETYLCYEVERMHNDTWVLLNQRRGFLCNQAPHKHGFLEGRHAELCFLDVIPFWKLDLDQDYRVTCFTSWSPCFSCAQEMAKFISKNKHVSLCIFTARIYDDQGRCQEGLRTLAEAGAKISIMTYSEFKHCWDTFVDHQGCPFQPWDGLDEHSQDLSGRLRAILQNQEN
UBC9 SUMO inh = inhibitors of human SUMOylation (UBC9); AID 2006; HTRF SUMOylation assay, SAE1/SAE2 + UBC9, in vitro; 290,000 compounds, 0.36% hits; inhibition, % at 35 µM; in the data active = inhibition above about 50%, passing the limit was not always enough
Active calls of the source: *.

For CC(=O)OCCN(Cc1ccccc1)Cc1ccc2c(c1)OCO2 the results were PfM18AAP inh -5.2, HKDC1 inhibitor 0.5, APOBEC3A inh 4.2, PfGluPho inh 3.7, APOBEC3G inh 0.1 and UBC9 SUMO inh -2.9.
O=[N+]([O-])c1ccc(Nc2ccccc2)c2nonc12 was read as PfM18AAP inh -6.8, HKDC1 inhibitor 8.3, APOBEC3A inh 4.8, PfGluPho inh -12.7, APOBEC3G inh -1.1 and UBC9 SUMO inh 12.2.
For COc1ccc(CNc2ncnc3cc(Cl)ccc23)cc1 the results were PfM18AAP inh -6.1, HKDC1 inhibitor -6.4, APOBEC3A inh -0.4, PfGluPho inh -3.4, APOBEC3G inh -5.0 and UBC9 SUMO inh 17.7.
`CN(CCO)c1nc(N)c2c(N)nc3c(c2c1C#N)CC(=O)N3C1CCCC1` gave PfM18AAP inh -11.5, APOBEC3A inh 6.5, APOBEC3G inh 1.5 and UBC9 SUMO inh 100.6*.
`CCNc1nnc(SCC(=O)c2c(N)n(C3CC3)c(=O)[nH]c2=O)s1` gave HKDC1 inhibitor 0.0, APOBEC3A inh 0.9, PfGluPho inh -1.6 and APOBEC3G inh -10.5.
Screening COc1cc(/C=C(\C#N)c2nc3ccc(C)cc3[nH]2)c([N+](=O)[O-])cc1OC returned PfM18AAP inh 22.6, HKDC1 inhibitor 5.0, APOBEC3A inh -1.3, PfGluPho inh 19.9, APOBEC3G inh -2.5 and UBC9 SUMO inh 11.3.
Cn1cc(CNC(=O)c2cc(COc3ccc4c(c3)CCCC4)on2)cn1 was read as PfM18AAP inh 29.5*, HKDC1 inhibitor -3.2, APOBEC3A inh -1.6, PfGluPho inh 5.1, APOBEC3G inh -4.7 and UBC9 SUMO inh -8.1.
`CCNC(=S)NNC(=S)NCc1ccccc1` gave PfM18AAP inh 32.3*, HKDC1 inhibitor -10.0, APOBEC3A inh -1.3, PfGluPho inh 4.2, APOBEC3G inh 9.9 and UBC9 SUMO inh 6.4.
Screening O=C(c1cn[nH]c1)c1cc(F)ccc1O returned PfM18AAP inh 31.2*, HKDC1 inhibitor -6.7, APOBEC3A inh -0.4, PfGluPho inh -12.8, APOBEC3G inh -0.9 and UBC9 SUMO inh 16.8.
For CCc1c(C)nc2ccc(Br)cc2c1SCCC#N the results were PfM18AAP inh -12.3, HKDC1 inhibitor -12.2, APOBEC3A inh 0.6, PfGluPho inh 21.3, APOBEC3G inh 2.5 and UBC9 SUMO inh -1.3.
Cc1cc(C(=O)N/N=C/c2ccc(-c3ccccc3Cl)o2)n[nH]1 was read as PfM18AAP inh -0.4, HKDC1 inhibitor -2.1, APOBEC3A inh 2.0, PfGluPho inh -5.6, APOBEC3G inh -3.0 and UBC9 SUMO inh 13.8.
For O=C(/C=C/c1ccc(NC(=O)c2ccccc2-c2ccccc2C(=O)O)cc1)c1ccccc1 the results were PfM18AAP inh -12.6, HKDC1 inhibitor 22.2, APOBEC3A inh -5.3, PfGluPho inh -22.4, APOBEC3G inh -5.7 and UBC9 SUMO inh 37.4.
`CCOc1ccc(Br)cc1C1C(C(=O)OC)=C(N)Oc2cc(N(C)C)ccc21` (stereo not given) gave PfM18AAP inh 8.7, HKDC1 inhibitor 1.3, APOBEC3A inh -2.1, PfGluPho inh 5.6, APOBEC3G inh -6.1 and UBC9 SUMO inh -3.4.
O=C1Nc2ccc(Br)cc2C1Cc1ccccc1F (stereo not given) was read as PfM18AAP inh 5.9, HKDC1 inhibitor 5.8, APOBEC3A inh 0.6, PfGluPho inh 88.5*, APOBEC3G inh -6.6 and UBC9 SUMO inh -0.1.
Nc1c(C(=O)Nc2ccc(Br)cc2)sc2nc(-c3ccco3)ccc12 was read as PfM18AAP inh 14.1, HKDC1 inhibitor 4.9, APOBEC3A inh 31.5, PfGluPho inh 54.2, APOBEC3G inh 20.3 and UBC9 SUMO inh 72.3*.
Screening CCOc1ccc(/C=C2/SC(=O)NC2=S)cc1 returned PfM18AAP inh 18.0, HKDC1 inhibitor -2.7, APOBEC3A inh -3.2, PfGluPho inh -8.2, APOBEC3G inh 1.9 and UBC9 SUMO inh 13.8.
CC(Sc1nnc(N)s1)C(=O)Nc1nccs1 (stereo not given) was read as PfM18AAP inh -3.8, HKDC1 inhibitor -4.2, APOBEC3A inh -1.9, PfGluPho inh 1.8, APOBEC3G inh -3.0 and UBC9 SUMO inh 1.6.
`O=C(Nc1ccc2nc(-c3ccccc3)[nH]c2c1)c1ccco1` gave PfM18AAP inh -0.9, HKDC1 inhibitor 3.1, APOBEC3A inh -2.8, PfGluPho inh 69.5*, APOBEC3G inh -4.6 and UBC9 SUMO inh 1.6.
